# Measured values of several laboratories.
# Lines come from different studies, so protocols differ.
# Cnr2: Cannabinoid receptor 2 (Cnr2, Mus musculus, UniProt P47936)
# G protein-coupled receptor 88: G protein-coupled receptor 88 (Homo sapiens, UniProt Q9GZN0)
# SLCO1B3: Solute carrier organic anion transporter family member 1B3 (SLCO1B3, Homo sapiens, UniProt Q9NPD5)
SMILES,target,assay,test system,conditions,quantity,result
CCCCCCC(C)(C)c1cc(O)c2c(c1)OC(C)(C)[C@@H]1CC=C(C)C[C@@H]21,Cnr2,"ligand displacement, radioligand",,cell membranes,Ki,0.0014 µM
CCCCOc1ccc([C@@H](CO)C(=O)N[C@H](C)c2ccccc2)cc1,G protein-coupled receptor 88,"cAMP, agonist, TR-FRET",,,EC50,5.13 µM
O=c1[nH]c2ccccc2n1C1CCN(CCCC(c2ccc(F)cc2)c2ccc(F)cc2)CC1,"Signal transducer and activator of transcription 5B, SH2 (STAT5B, Homo sapiens, UniProt P51692)","protein-protein interaction, inhibitor, FP",,,IC50,75.1 µM
CC(C)(C)[C@H](NC(=O)C(F)(F)F)C(=O)N1C[C@H]2[C@@H]([C@H]1C(=O)N[C@H](C#N)C[C@@H]1CCNC1=O)C2(C)C,SLCO1B3,"transporter uptake, inhibitor",,,Ki,283 µM
CCCCCOc1ccc([C@@H](CO)C(=O)N[C@H](C)c2ccccc2)cc1,G protein-coupled receptor 88,"cAMP, agonist, TR-FRET",,,EC50,3.24 µM
OCCCCO,"Cytochrome P450 2E1 (Cyp2e1, Rattus norvegicus, UniProt P05182)","enzyme activity, inhibitor","Fischer 344 rat, liver microsomes",30 min,IC50,5800 µM
Cc1c(C(=O)c2cccc3ccccc23)c2cccc3c2n1[C@H](CN1CCOCC1)CO3,Cnr2,"ligand displacement, radioligand",,cell membranes,Ki,0.0058 µM
O=C[C@H](C[C@@H]1CCNC1=O)NC(=O)[C@H](CC1CCCCC1)NC(=O)c1cc2ccccc2[nH]1,"Procathepsin L (CTSL, Homo sapiens, UniProt P07711)","enzyme activity, inhibitor",,,IC50,0.00021 µM
CCOC(=O)c1cncn1[C@H](C)c1ccccc1,SLCO1B3,"transporter uptake, inhibitor, fluorescence",CHO,"30 min, pH 7.4",IC50,> 100 µM
